Data: ChEMBL document CHEMBL1773009, “Red-fluorescent argininamide-type NPY Y1 receptor antagonists as pharmacological tools” (Bioorg Med Chem, 2011)
pIC50, pKi: −log10 of the molar value. Active and inactive are the calls of the source. No cut-off for these calls is given here.

Columns and labels:
[1] = biological target: T1, Neuropeptide Y receptor type 1 (Homo sapiens) (UniProt P25929); assay: Antagonist activity at Y1R in human HEL cells assessed as inhibition of pNPY induced [Ca2+] mobilisation; type: functional, cell-based
T1 sequence (whole entry): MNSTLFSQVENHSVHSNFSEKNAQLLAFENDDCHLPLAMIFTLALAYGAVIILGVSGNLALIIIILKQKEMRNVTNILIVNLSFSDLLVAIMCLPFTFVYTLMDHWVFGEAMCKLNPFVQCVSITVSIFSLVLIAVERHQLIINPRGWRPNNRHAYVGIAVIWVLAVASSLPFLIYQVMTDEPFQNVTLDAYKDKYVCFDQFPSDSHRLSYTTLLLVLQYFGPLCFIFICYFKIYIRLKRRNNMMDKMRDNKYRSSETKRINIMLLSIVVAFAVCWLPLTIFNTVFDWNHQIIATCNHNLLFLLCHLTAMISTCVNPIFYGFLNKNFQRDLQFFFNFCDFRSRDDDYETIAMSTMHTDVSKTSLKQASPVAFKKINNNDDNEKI

[2] = biological target: T2, Neuropeptide Y receptor type 1 (Homo sapiens, UniProt P25929); assay: Displacement of [3H]-UR-MK114 from Y1R in human SK-N-MC cells; type: cell-based
T2 sequence (P25929 whole entry): T1 sequence (whole entry)

[3] = Chemical stability of the compound in DMSO at below 0 degC; type: physicochemical
[4] = Chemical stability in aqueous buffer assessed as compound decomposition after 20 mins at pH 7 by HPCL; type: physicochemical; settings: read-out: Activity
Summary of the method: (§1)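 Compound at 50 µM final (from 1 mM DMSO stock) in PBS pH 7.0, 20 °C; aliquots at 20 and 90 min diluted with acetonitrile/H2O/1% TFA, analysed by RP-HPLC (220 nm); release of parent argininamide quantified against a five-point calibration curve (0.3–25 µM).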

[5] = biological target: T1, Neuropeptide Y receptor type 1 (Homo sapiens); assay: Antagonist activity at Y1R in human MCF-7 cells at 50 nM after 5 to 8 mins by fluorescence confocal microscopy; type: functional, cell-based; settings: MCF7
Summary of the method: (§2)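 MCF-7-Y1 cells (MCF-7 subclone with 2–3-fold higher Y1R expression) pretreated 48 or 72 h with 1 nM 17β-estradiol; live-cell confocal imaging of fluorescent ligand (50–80 nM) after 5–23 min at rt in Leibovitz L15; non-specific binding with excess BIBP 3226 (5 µM or 80–125-fold); autofluorescence control.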

[6] = biological target: T3, Neuropeptide Y receptor type 5 (Homo sapiens, UniProt Q15761); assay: Displacement of Dy-635-pNPY from human Y5R expressed in HEC-1B cells by flow cytometry
T3 sequence (Q15761 whole entry): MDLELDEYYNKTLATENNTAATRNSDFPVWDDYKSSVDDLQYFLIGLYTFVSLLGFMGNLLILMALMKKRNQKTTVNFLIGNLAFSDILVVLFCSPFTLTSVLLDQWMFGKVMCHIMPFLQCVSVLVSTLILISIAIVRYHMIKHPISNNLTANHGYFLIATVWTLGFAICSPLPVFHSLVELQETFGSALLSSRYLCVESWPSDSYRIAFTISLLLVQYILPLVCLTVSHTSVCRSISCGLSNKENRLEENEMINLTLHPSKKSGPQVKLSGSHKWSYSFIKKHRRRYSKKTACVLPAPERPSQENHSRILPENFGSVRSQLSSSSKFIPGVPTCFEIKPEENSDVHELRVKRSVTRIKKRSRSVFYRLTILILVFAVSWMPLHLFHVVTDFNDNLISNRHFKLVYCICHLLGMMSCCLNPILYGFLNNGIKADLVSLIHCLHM

[7] = biological target: Neuropeptide Y receptor type 4 (Homo sapiens, UniProt P50391); assay: Displacement of Cy5-[K4]-hpp from human Y4R expressed in CHO cells by flow cytometry; type: cell-based
Summary of the method: (§3)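 Flow cytometric displacement of labelled peptides: Cy5-[K4]-hPP on CHO-Y4 cells; Dy-635-pNPY or Cy5-pNPY on CHO-Y2 and HEC-1B-Y5 cells. Test ligands only at 1 and 10 µM or at 0.3 and 1 µM; for the red-excitable ligand, its own fluorescence without peptide was subtracted.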

[8] = biological target: T4, Neuropeptide Y receptor type 2 (Homo sapiens, UniProt P49146); assay: Displacement of Dy-635-pNPY from human Y2R expressed in CHO cells by flow cytometry; type: cell-based; summary of the method: as §3
T4 sequence (P49146 whole entry): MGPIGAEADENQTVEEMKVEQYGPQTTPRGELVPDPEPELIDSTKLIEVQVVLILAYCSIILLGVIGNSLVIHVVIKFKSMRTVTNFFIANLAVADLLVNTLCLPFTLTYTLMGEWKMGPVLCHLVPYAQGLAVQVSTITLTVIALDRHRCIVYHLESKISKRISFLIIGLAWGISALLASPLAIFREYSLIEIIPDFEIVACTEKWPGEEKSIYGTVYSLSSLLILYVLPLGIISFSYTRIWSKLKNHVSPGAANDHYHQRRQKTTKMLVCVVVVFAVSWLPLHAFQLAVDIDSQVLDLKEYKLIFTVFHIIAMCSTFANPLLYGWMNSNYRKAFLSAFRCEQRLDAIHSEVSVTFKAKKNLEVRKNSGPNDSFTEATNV

[9] = Chemical stability in aqueous buffer assessed as compound decomposition after 90 mins at pH 7 by HPCL; type: physicochemical; settings: read-out: Activity; summary of the method: as §1
[10] = biological target: T2, Neuropeptide Y receptor type 1; assay: Displacement of [3H]-UR-MK114 from Y1R in human SK-N-MC cells by radioligand competition binding
[11] = biological target: T1, Neuropeptide Y receptor type 1 (Homo sapiens); assay: Antagonist activity at Y1R in human MCF-7 cells at 80 nM after 23 mins by fluorescence confocal microscopy; type: functional, cell-based; settings: MCF7; summary of the method: as §2

Neuropeptide Y receptor type 4, sequence (P50391 whole entry): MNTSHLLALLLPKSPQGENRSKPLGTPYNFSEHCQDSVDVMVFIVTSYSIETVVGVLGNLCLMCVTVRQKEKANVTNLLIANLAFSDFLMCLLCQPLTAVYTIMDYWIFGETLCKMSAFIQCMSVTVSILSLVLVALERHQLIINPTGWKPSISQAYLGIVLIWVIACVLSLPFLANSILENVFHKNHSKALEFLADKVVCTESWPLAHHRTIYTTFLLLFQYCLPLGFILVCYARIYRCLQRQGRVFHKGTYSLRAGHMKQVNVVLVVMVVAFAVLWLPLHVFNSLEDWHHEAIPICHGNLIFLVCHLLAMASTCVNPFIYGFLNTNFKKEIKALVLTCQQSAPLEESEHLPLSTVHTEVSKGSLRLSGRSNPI

Structure (SMILES) | Kb [1] [nM] | pKi [2] | Stability [3] [months] | other results
Cc1cc(/C=C\C=C2\N(C)c3ccc4ccccc4c3C2(C)C)cc(C)[n+]1CCOCCOCCNC(=O)CCCCCCC(=O)/N=C(/N)NCCC[C@@H](NC(=O)C(c1ccccc1)c1ccccc1)C(=O)NCc1ccc(O)cc1.O=C([O-])C(F)(F)F | 7.8 | 6.89 | 12 | –
Cc1cc(/C=C/c2cc3c4c(c2)CCCN4CCC3)cc(C)[n+]1CCNC(=O)CCCC(=O)/N=C(/N)NCCC[C@@H](NC(=O)C(c1ccccc1)c1ccccc1)C(=O)NCc1ccc(O)cc1.O=C([O-])C(F)(F)F | 6 | 7.66 | 12 | degraded at 20 min [4]: 1%; Activity [5]: Active; pIC50 [6]: < 5.00; pKi [6]: < 5.30; pIC50 [7]: < 5.00; pKi [7]: < 5.52; pIC50 [8]: < 5.00; pKi [8]: < 5.52; degraded at 1.5 h [9]: 2.6%; pKi [10]: 7.66
NCCCCNC(=O)/N=C(/N)NCCC[C@@H](NC(=O)C(c1ccccc1)c1ccccc1)C(=O)NCc1ccc(O)cc1 | 16 | 8.37 | – | –
Cc1cc(/C=C/c2cc3c4c(c2)CCCN4CCC3)cc(C)[n+]1CCN(CCNC(=O)CCCCCCC(=O)/N=C(\N)NCCC[C@@H](NC(=O)C(c1ccccc1)c1ccccc1)C(=O)NCc1ccc(O)cc1)CCNC(=O)CCCCCCC(=O)/N=C(\N)NCCC[C@@H](NC(=O)C(c1ccccc1)c1ccccc1)C(=O)NCc1ccc(O)cc1.O=C([O-])C(F)(F)F | 0.6 | 7.00 | 12 | –
Cc1cc(/C=C/C=C/c2ccc(N(C)C)cc2)cc(C)[n+]1CCCCNC(=O)/N=C(/N)NCCC[C@@H](NC(=O)C(c1ccccc1)c1ccccc1)C(=O)NCc1ccc(O)cc1.O=C([O-])C(F)(F)F | 7.6 | 6.82 | 12 | –
Cc1cc(/C=C/c2cc3c4c(c2)CCCN4CCC3)cc(C)[n+]1CCCCNC(=O)/N=C(/N)NCCC[C@@H](NC(=O)C(c1ccccc1)c1ccccc1)C(=O)NCc1ccc(O)cc1.O=C([O-])C(F)(F)F | 7.2 | 6.85 | 12 | –
Cc1cc(/C=C/c2cc3c4c(c2)CCCN4CCC3)cc(C)[n+]1CCN(CCNC(=O)CCCCC(=O)/N=C(\N)NCCC[C@@H](NC(=O)C(c1ccccc1)c1ccccc1)C(=O)NCc1ccc(O)cc1)CCNC(=O)CCCCC(=O)/N=C(\N)NCCC[C@@H](NC(=O)C(c1ccccc1)c1ccccc1)C(=O)NCc1ccc(O)cc1.O=C([O-])C(F)(F)F | 1.2 | 7.21 | 12 | degraded at 20 min [4]: 0%; degraded at 1.5 h [9]: < 0.5%
NCCCCCC(=O)NC(N)=NCCC[C@@H](NC(=O)C(c1ccccc1)c1ccccc1)C(=O)NCc1ccc(O)cc1 | – | 7.72 | – | –
Cc1cc(/C=C/c2cc3c4c(c2)CCCN4CCC3)cc(C)[n+]1CCN(CCNC(=O)CCCNC(=O)CCCC(=O)/N=C(\N)NCCC[C@@H](NC(=O)C(c1ccccc1)c1ccccc1)C(=O)NCc1ccc(O)cc1)CCNC(=O)CCCNC(=O)CCCC(=O)/N=C(\N)NCCC[C@@H](NC(=O)C(c1ccccc1)c1ccccc1)C(=O)NCc1ccc(O)cc1.O=C([O-])C(F)(F)F | 1 | 7.25 | 12 | Activity [11]: Active
Cc1cc(/C=C/C=C2\N(C)c3ccc4ccccc4c3C2(C)C)cc(C)[n+]1CCOCCOCCNC(=O)CCCC(=O)/N=C(/N)NCCC[C@@H](NC(=O)C(c1ccccc1)c1ccccc1)C(=O)NCc1ccc(O)cc1.O=C([O-])C(F)(F)F | 6.8 | 7.02 | 12 | –
CN(C)c1ccc(/C=C/C=C/c2sc3ccccc3[n+]2CCCC(=O)O)cc1.O=C([O-])C(F)(F)F | – | – | 12 | –
Cc1cc(/C=C/c2cc3c4c(c2)CCCN4CCC3)cc(C)[n+]1CCCNC(=O)CCCC(=O)/N=C(/N)NCCC[C@@H](NC(=O)C(c1ccccc1)c1ccccc1)C(=O)NCc1ccc(O)cc1.O=C([O-])C(F)(F)F | 11 | 7.42 | 12 | –
CN(C)c1ccc(/C=C/C=C/c2sc3ccccc3[n+]2CCCC(=O)NCCNC(=O)CCCC(=O)/N=C(/N)NCCC[C@@H](NC(=O)C(c2ccccc2)c2ccccc2)C(=O)NCc2ccc(O)cc2)cc1.O=C([O-])C(F)(F)F | 2.4 | 7.38 | 12 | –
Cc1cc(/C=C/C=C/c2ccc(N(C)C)cc2)cc(C)[n+]1CCCCCC(=O)/N=C(/N)NCCC[C@@H](NC(=O)C(c1ccccc1)c1ccccc1)C(=O)NCc1ccc(O)cc1.O=C([O-])C(F)(F)F | 3.7 | 7.30 | 12 | –
NCCCCCC(=O)/N=C(/N)NCCC[C@@H](NC(=O)C(c1ccccc1)c1ccccc1)C(=O)NCc1ccc(O)cc1 | 95 | – | – | –
Cc1cc(/C=C/c2cc3c4c(c2)CCCN4CCC3)cc(C)[n+]1CCOCCOCCOCCC(=O)/N=C(/N)NCCC[C@@H](NC(=O)C(c1ccccc1)c1ccccc1)C(=O)NCc1ccc(O)cc1.O=C([O-])C(F)(F)F | 4.1 | 7.01 | 12 | –
CN(C)c1ccc(/C=C/C=C/c2sc3ccccc3[n+]2CCCC(=O)ON2C(=O)CCC2=O)cc1.O=C([O-])C(F)(F)F | – | – | 12 | –
Cc1cc(/C=C/c2cc3c4c(c2)CCCN4CCC3)cc(C)[n+]1CCCCCC(=O)/N=C(/N)NCCC[C@@H](NC(=O)C(c1ccccc1)c1ccccc1)C(=O)NCc1ccc(O)cc1.O=C([O-])C(F)(F)F | – | 7.54 | 12 | –
Cc1cc(/C=C/C=C/c2ccc(N(C)C)cc2)cc(C)[n+]1CCOCCOCC(=O)/N=C(/N)NCCC[C@@H](NC(=O)C(c1ccccc1)c1ccccc1)C(=O)NCc1ccc(O)cc1.O=C([O-])C(F)(F)F | 11 | 7.62 | 12 | Activity [5]: Active
Cc1cc(/C=C/C=C2\N(C)c3ccc4ccccc4c3C2(C)C)cc(C)[n+]1CCOCCOCCNC(=O)CCCCC(=O)/N=C(/N)NCCC[C@@H](NC(=O)C(c1ccccc1)c1ccccc1)C(=O)NCc1ccc(O)cc1.O=C([O-])C(F)(F)F | 8 | 6.89 | 12 | –
N=C(N)N(CCC[C@@H](NC(=O)C(c1ccccc1)c1ccccc1)C(=O)NCc1ccc(O)cc1)C(=O)NCCCCN | 510 | 7.42 | – | –
Cc1cc(/C=C/c2cc3c4c(c2)CCCN4CCC3)cc(C)[n+]1CCCCCC(=O)/N=C(/N)NCCC[C@@H](NC(=O)C(c1ccccc1)c1ccccc1)C(=O)NCc1ccc(CNC(N)=O)cc1.O=C([O-])C(F)(F)F | 12 | 7.64 | 12 | degraded at 20 min [4]: 0%; Activity [5]: Active; degraded at 1.5 h [9]: < 0.5%
